# Published values collected from several papers.
# Target: Angiopoietin-1 receptor (TEK, Homo sapiens, UniProt Q02763)
SMILES,assay,conditions,remaining binding
O=C(Nc1c[nH]nc1C(=O)NC1CCNCC1)c1cc(F)cc(F)c1,"binding, competition with immobilised ligand",1 µM,94%
C[C@@H]1CCN(c2nccc(-c3cnn4ncccc34)n2)C1,binding,1 µM,77%
C[C@@H]1CN(c2cc(-c3n[nH]c4ccc(OC5(C)CC5)cc34)ncn2)C[C@H](C)O1,"cell-free assay, competition with immobilised ligand",0.1 µM,100%
COc1ccnn2ncc(-c3ccnc(N(C)C)n3)c12,binding,1 µM,100%
CNC(=O)c1ccc(Nc2ncc(C(F)(F)F)c(NCc3nccnc3N(C)S(C)(=O)=O)n2)cc1,"cell-free assay, competition with immobilised ligand",0.1 µM,69%
N#Cc1ccccc1CSc1nnc2c(n1)[nH]c1ccccc12,"binding, competition with immobilised ligand",10 µM,100%
C=CC(=O)N1CCC(C(=O)NCC(=O)N2CCN(c3nc(-c4cnc(N)nc4C(F)F)nc(N4CCOCC4)n3)CC2)CC1,"binding, competition with immobilised ligand",1 µM,97%
CCCOc1ccc([C@@H]2[C@@H](C(=O)O)[C@H](c3ccc4c(c3)OCO4)CN2CC(=O)Nc2c(CC)cccc2CC)cc1,"cell-free assay, competition with immobilised ligand",1 µM,86%
CC1CCCN1c1nccc(-c2cnn3ncccc23)n1 (stereo not shown),binding,1 µM,98%
COc1ncc2cc3ccccc3nc2c1C#N,"cell-free assay, competition with immobilised ligand",5 µM,88%
CN(C)C(=O)Cn1cc(-c2nc(C3(c4ccc(-c5cnc(N)nc5)cc4)CC3)no2)cn1,"cell-free assay, competition with immobilised ligand",1 µM,88%
O=C(NCCCN1CCOCC1)c1ccc(Nc2ncc(Cl)c(-c3ccc(Cl)s3)n2)cc1,"binding, competition with immobilised ligand",1 µM,47%
c1cncc(-c2cccc(Nc3nccc(NC4CCCCC4)n3)c2)c1,"binding, competition with immobilised ligand",10 µM,38%
C[C@@H]1CN(c2ccc3ncc(-c4ccc5[nH]nc(C6CC6)c5c4)n3n2)C[C@H](C)O1,"binding, competition with immobilised ligand",50 nM,99%
Cc1cnn2ncc(-c3ccnc(N(C)C)n3)c2c1,binding,1 µM,100%
O=C(NCCCN1CCOCC1)c1ccc(Nc2nccc(-c3cc4ccccc4s3)n2)cc1,"binding, competition with immobilised ligand",1 µM,58%
O=C(NCCCC1CCCCC1)c1ccc(CNC(=O)c2cnn(-c3ccccc3)c2C(F)(F)F)cc1,"cell-free assay, competition with immobilised ligand",0.1 µM,100%
FC(F)(F)Oc1cccc(-c2cnc3ccc(-c4ccncc4)nn23)c1,"cell-free assay, competition with immobilised ligand",5 µM,76%
O=C(NCc1ncc(C(F)(F)F)cc1Cl)c1ccc2c(c1)C1(CCS(=O)(=O)CC1)[C@H](C1CC1)N2S(=O)(=O)c1ccc(F)cc1,"cell-free assay, competition with immobilised ligand",1 µM,100%
COc1cnc(Nc2cccc(S(N)(=O)=O)c2)nc1N1CCN(c2ccccc2)CC1,"binding, competition with immobilised ligand",1 µM,100%
C[C@H](NC(=O)c1cnc2n1[C@](C)(Cc1ccc(C#N)cc1)C(=O)N2c1cc(Cl)c(F)c(Cl)c1)C(=O)NC1(c2ccccn2)CC1,"cell-free assay, competition with immobilised ligand",1 µM,91%
N[C@@H]1CCN(c2nccc(-c3cnn4ncccc34)n2)C1,binding,1 µM,98%
O=C(c1ccc(Nc2ncc(Cl)c(-c3ccc(Cl)s3)n2)cc1)N1CCC(N2CCCC2)CC1,"binding, competition with immobilised ligand",1 µM,23%
CN(C)c1ncc(F)c(-c2cnn3ncccc23)n1,binding,1 µM,100%
Cc1nc(N2CC[C@@H](O)C2)ncc1-c1cc(C(F)(F)F)cc2[nH]ncc12,"cell-free assay, competition with immobilised ligand",1 µM,100%
